Hsp70 activator: switches on Hsp70 transcription | HeLa Hsp70 promoter luciferase reporter, luminescence; scaled: vehicle 0, proteasome-inhibitor control 100% | activation, % at 10 µM | 200,000 tested, 0.04% active | AID 1203;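 active means activation above the mean across all tested compounds plus 3 SD, cutoff set per campaign, cut at about 5.5% in these data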
b-catenin transl: beta-catenin nuclear translocation modulation; nuclear translocation activity, % at 5 µM; 190,000 tested, 0.3% active; HeLa beta-catenin nuclear translocation, immunofluorescence imaging;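 active means nuclear translocation activity above 50% at 5 µM, with a well cell count of 50 or more; inconclusive means wells under 50 cells across six images, flagged as toxic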;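 further: per-cell ratio of nuclear to cytoplasmic median beta-catenin stain intensity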
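Test system: human HeLa cells, native beta-catenin. Compound dosing: 5 µM primary single dose, 0.1% DMSO, 0.02–20 µM confirmation series. Incubation: compound exposure 24 h at 37°C. Detection: beta-catenin immunostaining with DAPI counterstain, 20x imaging, 6 fields/well. Read-out basis: Nuclear/cytoplasmic beta-catenin signal ratio, % activation.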
Dynein cargo inh: dynein cargo transport inhibition; 3617.4 mouse cells, GR-EGFP nuclear translocation imaging; test concentration mostly 20 µM; stimulated with dexamethasone, 1 µM; hits give low values; z-score, hits read low; 220,000 tested, 0.47% active; AID 1381;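 active means plate z-score of nuclear minus cytoplasmic receptor signal below a set negative limit, without overly bright fluorescence or cell loss, cut at about -3.5 in these data, passing the limit was not always enough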;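 further: z-score of nuclear minus cytoplasmic ring GR-EGFP intensity difference per well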
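Schedule: 48 h induction, then 1 h compound, then 30 min agonist, 37 °C. Buffer or medium: tetracycline-free induction medium containing charcoal-stripped FBS. Reagent: 1.0 µM final dexamethasone stimulus. Evaluation: nuclear versus cytoplasmic GR-EGFP signal, averaged per well. Signal: high-content fluorescence imaging after fixation.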
Autophagy mod: autophagy modulation, high-content screen; MEF GFP-LC3 puncta imaging; test concentration mostly 10 µM; calls only at 10 µM (by protocol); 190,000 tested, 0.98% active; AID 463193;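 active means percentage of spot-positive cells more than 3 SD above its plate mean, without a fluorescence outlier flag or 80% toxicity; inconclusive means no clear call, values can overlap the other calls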
MT stabilize HCS: stabilizes microtubules in HeLa cells; HeLa tubulin immunostaining HCS, 24 h; share of cells brighter than vehicle mean+2SD; % tubulin-high responders, % at 10 µM; 200,000 tested, 0.83% active; AID 2205;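 active means plate Z-score above 3 for both tubulin-high and condensed-nucleus cell shares, with cell loss under 80%, at 10 µM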;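 further: anti alpha tubulin signal scored within the nucleus-defined area of each cell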
Dynein confirm: dynein cargo transport inhibition, confirmation; shares compounds with Dynein cargo inh; 3617.4 GR-EGFP nuclear translocation imaging, dexamethasone-induced; calls only at 20 µM; 1,000 tested, 69% active; AID 463116;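 active means inhibition of receptor movement into the nucleus at or above a set limit in both runs, with normal cell brightness and cell count; inconclusive means limit reached in only one run, brightness and count normal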;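 further: dexamethasone at 1 µM final in well for 30 min; nuclear minus cytoplasmic GR-EGFP mean intensity difference in channel 2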
Of the large screens only hits and unclear results are named; the others gave an inactive call (follow-up assays come after a bar, where shown). Sampled rows, rich in hits. Any-hit rate of the full collection: about 2.1%.

CCN1/C(=C/C=C/c2oc3ccc4ccccc4c3[n+]2CC)Oc2ccc3ccccc3c21	Dynein cargo inh -7.1, Autophagy mod inconclusive, MT stabilize HCS 80.4 (no result: b-catenin transl) | Dynein confirm active
Cc1cc(C(=O)N2CCCC(C(=O)c3cc(F)ccc3F)C2)c(C)o1 (stereo not drawn)	none
O=C1ON=C(c2ccccc2)/C1=C/c1ccc(-c2ccccc2[N+](=O)[O-])o1	Dynein cargo inh -5.89 | Dynein confirm active
Nc1cc(=O)[nH]c(SCC(=O)Nc2cc([N+](=O)[O-])ccc2Cl)n1	none
CCCCOc1ccc(N2C(=O)CC(NCc3ccncc3)C2=O)cc1 (stereo not drawn)	none
N#Cc1cc(-c2ccccc2)nc(Oc2ccc(Cl)cc2)n1	Dynein cargo inh -4.29 | Dynein confirm active
Cc1[nH]c2ccccc2c1/C=N/Nc1ccc([N+](=O)[O-])cc1	Autophagy mod active | Dynein confirm inactive
O=C(CSC1=Nc2ccccc2C2CC=NN12)Nc1ccc2c(c1)OCO2 (stereo not drawn)	Dynein cargo inh -3.65 | Dynein confirm active
COc1ccc(OCC(=O)Nc2ccc3c(c2)nc(CCN2CCOCC2)n3C)cc1	none
O=C(Cn1ncc(Cl)c(Cl)c1=O)c1ccc(Cl)cc1	Dynein cargo inh -3.99 | Dynein confirm inactive
O=C1CN(C(=O)Cn2ncc(Cl)c(Cl)c2=O)c2ccccc2N1	Dynein cargo inh -6.8 | Dynein confirm active
N#CC1=C(N)OC2=C(CC/C2=C\c2ccccc2)C1c1ccccc1 (stereo not drawn)	none | Dynein confirm active
CCc1ccc(N2C(=O)CC(N3CCN(Cc4ccc5c(c4)OCO5)CC3)C2=O)cc1 (stereo not drawn)	none
CCCN1C(=O)/C(=C/c2ccc(N3CCOCC3)cc2)NC1=S	none
CCOC(=O)CC1C(=O)NCCN1c1nc2ccc(C)cn2c(=O)c1/C=C1\SC(=S)N(C(C)CC)C1=O (stereo not drawn)	none (no result: Hsp70 activator, Autophagy mod, MT stabilize HCS) | Dynein confirm active
CCN(CC)c1ccc(/C=C2/SC(=O)N(C(C)C)C2=O)o1	Autophagy mod inconclusive | Dynein confirm active
COc1ccc(S(=O)(=O)n2nc(-c3cc(OC)c(OC)c(OC)c3)cc2N)cc1OC	none
Cc1sc(NC(=O)CCl)c(C(=O)c2ccccc2)c1C	Dynein cargo inh -3.75 | Dynein confirm active
Cc1c(C(=O)NCc2n[nH]c(=S)n2-c2ccc(F)cc2)cccc1[N+](=O)[O-]	none
N#Cc1cc(-c2ccccc2)nc(NN)n1	none (no result: Hsp70 activator, Autophagy mod, MT stabilize HCS)
O=C(Nc1ccc(N2CCOCC2)c(Cl)c1)c1ccc([N+](=O)[O-])o1	Dynein cargo inh -4.48 | Dynein confirm active
N#C/C(=C/c1ccc(N2CCCCC2)o1)C(=O)Nc1ccc2ccccc2c1	Dynein cargo inh -3.98 (no result: Autophagy mod) | Dynein confirm active
O=C(O)c1ccccc1NSc1ccccc1[N+](=O)[O-]	none
COc1cccc(CN(C)C(=O)c2cccc(OC3CCN(C4CCCC4)CC3)c2)c1	none
O=C(OCc1nnc(-c2ccc(Br)cc2)o1)c1cncc(Br)c1	none
COc1ccc(-c2cccc([C@H]3[C@@H]4C=CCC[C@@]4(C)C(=O)N3Cc3ccccc3)c2)cc1	Dynein cargo inh -3.6 (no result: Hsp70 activator, Autophagy mod, MT stabilize HCS) | Dynein confirm active
NC1=NS(=O)(=O)NC1c1ccc(Br)cc1 (stereo not drawn)	none
CC(=O)c1ccc(N2CCN(C(=O)C3CCCN(S(=O)(=O)c4c(C)[nH]c(=O)[nH]c4=O)C3)CC2)cc1 (stereo not drawn)	none
COc1ccc(NC(=S)Nc2ccccc2SC)c(OC)c1	none
CC(C)Cc1nc2oc3c(Cl)ncnc3c2c2c1CCCC2	Dynein cargo inh -5.68 (no result: Hsp70 activator, Autophagy mod, MT stabilize HCS) | Dynein confirm active
CCn1c(C)nc2cc(C(=O)N/N=C/c3cccc(O)c3O)ccc21	none
O=C1CC(c2ccccc2Cl)=NN(c2ncnc3ccccc23)C1=O	none
COc1ccc(-n2c(O)c(/C=N/NS(=O)(=O)c3cccc([N+](=O)[O-])c3)c3ccccc3c2=O)cc1OC	none
COc1cc(N2CCCC2)c(OC)cc1/C=C1/NC(=S)NC1=O	Autophagy mod active | Dynein confirm inactive
COc1ncnc2c1oc1nc(CC(C)C)c3c(c12)CCCC3	none
Oc1ccccc1C1Nc2cccc3cccc(c23)N1	none
Cc1nc([N+](=O)[O-])c(Br)n1CC(=O)c1ccccc1	Dynein cargo inh -5.27 | Dynein confirm active
Cc1ccc(SC(=O)c2c(C)noc2-c2cc(C)on2)cc1	Dynein cargo inh -5.08 (no result: Hsp70 activator, Autophagy mod, MT stabilize HCS) | Dynein confirm active
Fc1ccc(Cn2cccc2C2=NC(c3ccccc3)CO2)cc1 (stereo not drawn)	none
CCOC(=O)C1C(=O)C=C(/C=C/c2ccc(N(C)C)cc2)CC1c1ccccc1 (stereo not drawn)	Autophagy mod active | Dynein confirm inactive
N#C/C(=C/c1ccc(N2CCCCC2)o1)C(=O)Nc1ccc(Cl)cc1	Autophagy mod active | Dynein confirm inactive

Assay outcomes deposited in PubChem BioAssay by several laboratories.
